Experimental findings from paper PMC9826439 (Chemistry (Weinheim an Der Bergstrasse, Germany), 2022) are described below.

In assay [1] the target is human cathepsin L (Homo sapiens, UniProt P07711). Briefly: Cathepsin L inhibition assay. The note with it: ratio of k inac/K i values. It counts as biochemical. The gist of the method: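 Commercial human cathepsin; inactivation progress curves recorded for 60 min at five test-compound concentrations, in duplicate. pNA substrates were read at 405 nm (cuvette) and AMC substrates at λex 360/λem 460 nm. kobs came from a non-linear progress-curve fit, and kinac/Ki from a kobs vs [I] fit corrected by [S]/Km. Remaining activity was taken at 5 μM. SR is the ratio of rhodesain to cathepsin kinac/Ki.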
Sequence of human cathepsin L (P07711 114-333): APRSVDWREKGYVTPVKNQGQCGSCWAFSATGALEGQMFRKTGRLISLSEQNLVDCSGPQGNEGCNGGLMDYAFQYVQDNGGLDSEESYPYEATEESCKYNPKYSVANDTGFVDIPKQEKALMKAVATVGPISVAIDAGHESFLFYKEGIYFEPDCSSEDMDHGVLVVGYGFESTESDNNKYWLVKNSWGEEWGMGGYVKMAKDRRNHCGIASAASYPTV

Assay [2] addresses rhodesain-like proteases (TbCatLs) in T. b. brucei cell lysate (Trypanosoma brucei brucei, UniProt P14658). In words: Competition profiling assay with ABP 7, T. b. brucei cell lysate. It counts as biochemical. The settings on record: T. b. brucei cell lysate 80 μg protein; inhibitor 0.016–10 μM, then ABP 7 5 μM.
Assay [3] addresses rhodesain (Trypanosoma brucei rhodesiense, UniProt Q95PM0). The note with it: E-64 15 µM preincubated 37 °C 15 min, then ABP 7 15 µM.

Sequence of rhodesain (Q95PM0 126-340 limits assumed): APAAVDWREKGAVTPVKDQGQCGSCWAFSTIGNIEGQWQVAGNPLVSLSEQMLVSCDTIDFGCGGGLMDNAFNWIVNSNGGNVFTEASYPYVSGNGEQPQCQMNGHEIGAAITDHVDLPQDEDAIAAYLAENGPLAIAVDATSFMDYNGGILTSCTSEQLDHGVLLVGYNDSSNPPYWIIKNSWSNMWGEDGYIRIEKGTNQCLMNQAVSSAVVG
Sequence of rhodesain-like proteases (TbCatLs) in T. b. brucei cell lysate (P14658 126-450): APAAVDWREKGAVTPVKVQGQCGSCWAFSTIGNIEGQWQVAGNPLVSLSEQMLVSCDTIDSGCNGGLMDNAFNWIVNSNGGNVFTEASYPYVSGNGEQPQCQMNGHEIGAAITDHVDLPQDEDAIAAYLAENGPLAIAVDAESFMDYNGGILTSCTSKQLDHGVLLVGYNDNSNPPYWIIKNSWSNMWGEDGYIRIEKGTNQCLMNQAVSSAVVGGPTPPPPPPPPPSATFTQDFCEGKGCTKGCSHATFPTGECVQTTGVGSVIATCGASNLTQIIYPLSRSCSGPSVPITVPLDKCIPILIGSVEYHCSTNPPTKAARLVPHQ

For `Cc1ccc(C[C@H](NC(=O)OC(C)(C)C)C(=O)NC/C=C/S(=O)(=O)c2ccccc2)cc1` [Compound 2, (S,E)‐tert‐Butyl 1‐oxo‐1‐(3‐(phenylsulfonyl)allylamino)‐3‐p‐tolylpropan‐2‐ylcarbamate], the “selectivity ratio (SR rhodesain/cathepsin L)” value in assay [1] is recorded as 23.8. Also, the “concentration at which significantly lowered ABP 7 labeling signal was observed” value in assay [2] is given as 80 nM.
For the compound `CC(C)C[C@H](NC(=O)[C@H]1O[C@@H]1C(=O)O)C(=O)NCCCCN=C(N)N` [E‐64], in assay [3], the “generation of the fluorescent rhodesain-7 adduct” value is “completely abolished”.
